Experimental data taken from paper PMC6371780 (ACS chemical neuroscience, 2018).
Read-outs that look alike come from different tables or passages of the source.

Tests used:
COX-1 [1] = conditions: cited from earlier work
COX-2 [2] = conditions: read-out: IC50 COX-2 monkey; cited from earlier work
COX-1 [3] = conditions: cited from earlier work; remark: listed apart in the source
COX-1 [4] = conditions: cited from earlier work; for IC50: read-out: IC50 COX-1 monkey
COX-1 [5] = molecular target: T1, COX-1 (Macaca mulatta, UniProt F6S984); assay: kinetic modeling of PET data; assay type: in vivo, rhesus monkey; conditions: for VND of [11C]PS13 (x-axis intercept of Lassen plot), by blocker experiment: PS13 1 mg/kg or KTP-Me 3 mg/kg as blocker; for reduction of [11C]PS13 brain regional VT values by preadministration: KTP-Me 3 mg/kg, MC1 0.3 mg/kg i.v.
T1 sequence (F6S984 25-599): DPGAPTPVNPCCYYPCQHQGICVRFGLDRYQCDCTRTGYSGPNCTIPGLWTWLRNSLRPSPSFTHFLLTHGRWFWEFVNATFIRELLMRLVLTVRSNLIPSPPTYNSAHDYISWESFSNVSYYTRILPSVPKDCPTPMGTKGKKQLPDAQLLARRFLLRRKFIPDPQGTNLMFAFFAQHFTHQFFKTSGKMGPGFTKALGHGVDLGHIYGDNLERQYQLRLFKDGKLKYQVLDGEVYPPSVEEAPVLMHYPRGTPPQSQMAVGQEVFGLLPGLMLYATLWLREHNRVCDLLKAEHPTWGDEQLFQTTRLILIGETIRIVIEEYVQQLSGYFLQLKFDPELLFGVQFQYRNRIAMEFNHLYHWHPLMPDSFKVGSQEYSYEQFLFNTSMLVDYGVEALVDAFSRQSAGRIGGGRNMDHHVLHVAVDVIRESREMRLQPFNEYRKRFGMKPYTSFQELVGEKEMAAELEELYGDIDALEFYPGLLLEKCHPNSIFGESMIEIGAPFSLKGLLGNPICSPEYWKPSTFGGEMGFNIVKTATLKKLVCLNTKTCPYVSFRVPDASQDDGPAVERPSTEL
Procedure, shortened: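 Each baseline scan was followed >3 h later by a blocking scan, with blocker given as an i.v. bolus 5–10 min before radioligand. Femoral arterial samples were taken every 15 s to 120 s, then at 3–120 min, and parent radioligand was measured by reversed-phase radio-HPLC. VT was estimated by voxel-level Logan analysis, uncorrected for blood volume, with identifiability as % SE. A Lassen plot of regional VT gave occupancy from its slope and VND from its x-intercept.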

COX-1 [6] = molecular target: T1, COX-1; assay: paired baseline/preblock PET experiments with [11C]PS13 in rhesus monkey; assay type: in vivo, rhesus monkey (Macaca mulatta); conditions: for whole-brain radioactivity of [11C]PS13 after administration of blocker: 45 min after radioligand, PS13 1 mg/kg, KTP-Me 3 mg/kg i.v.; for peak whole-brain radioactivity of [11C]PS13 after administration of blocker: blocker i.v. before [11C]PS13: PS13 1 mg/kg, KTP-Me 3 mg/kg, MC1 0.3 mg/kg; for decline of whole-brain radioactivity from peak / radioactivity in whole brain: 45 min after injection
Procedure, shortened: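 Male rhesus monkeys (7.5–12.8 kg) received an i.v. bolus of radioligand (212 ± 37 MBq; 114 ± 74 GBq/μmol) over 1 min. A baseline scan was followed more than 3 h later by a blocking scan, with inhibitor given i.v. minutes before radioligand. Scans were corrected for attenuation and scatter, and frames ran from 30 s to 10 min. Whole-brain (gray matter) time–activity curves were expressed as SUV.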

[7] = plasma free fraction by ultrafiltration, monkey plasma; assay type: in vitro ADME
Procedure, shortened: (§1)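 Free fraction was measured in triplicate by ultrafiltration through membrane filters, with filtrate radioactivity read by γ-counting. Plasma was venous plasma from each monkey, or pooled human arterial plasma stored at −80 °C. The human plasma served as the standard for normalization across studies.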

[8] = radiometabolite analysis of monkey plasma after i.v. radioligand; assay type: in vivo, rhesus monkey
[9] = log D by partition between n-octanol and sodium phosphate buffer; assay type: physicochemical; conditions: n-octanol / sodium phosphate buffer 0.15 M, pH 7.4
Procedure, shortened: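 Radioligand partitioned between n-octanol and 0.15 M sodium phosphate buffer, pH 7.4. Radioactivity in each phase counted by γ-counter. Buffer-phase radioactivity corrected for parent fraction by reversed-phase radio-HPLC on a C18 column.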

[10] = radioligand stability in monkey whole blood and plasma in vitro; assay type: in vitro ADME; conditions: monkey whole blood or plasma, 30 min, room temperature
Procedure, shortened: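 Formulated radioligand was incubated with monkey whole blood or plasma at room temperature for at least 30 min. Blood was lysed with water, and samples were deproteinized with acetonitrile and centrifuged at 10 000g. Supernatants were analysed by reversed-phase radio-HPLC, and precipitates were γ-counted for extraction efficiency. Stability was taken as the % unchanged radioligand divided by radiochemical purity.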

[11] = baseline PET brain time-activity curves in rhesus monkey; assay type: in vivo, rhesus monkey (Macaca mulatta); conditions: for decline of whole-brain radioactivity from peak / radioactivity concentration in whole brain: at 85 min; for peak radioactivity concentration in whole brain / time of peak radioactivity concentration in whole brain: i.v. radioligand
Procedure, shortened: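 Male rhesus monkeys (7.5–12.8 kg) were given ketamine (10 mg/kg i.m.) and kept on 1.6% isoflurane, head in a stereotaxic frame, and imaged on a microPET Focus 220. Radioligand (212 ± 37 MBq) in saline-ethanol 90:10 was given as an i.v. bolus over 1 min. The 120 min acquisition was reconstructed by FORE/2D FBP with attenuation, scatter and decay correction and coregistered to an MRI template. Regional gray-matter curves were expressed as SUV.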

[12] = plasma free fraction by ultrafiltration, pooled human plasma; assay type: in vitro ADME; conditions: pooled (standard) human plasma
Procedure, shortened: as §1

COX-2 [13] = conditions: read-out: IC50 COX-2 human; cited from earlier work
[14] = cited from earlier work
[15] = baseline of the paired experiment using KTP-Me
[16] = baseline of the paired experiments using PS13
[17] = baseline of the paired experiment with MC1

## C[C@@H](C(=O)O)c1cccc(C(=O)c2ccccc2)c1 (single isomer, unassigned) [R-enantiomer of KTP]
COX-1 [1]
  potency for inhibiting COX-1: negligible potency

## C[C@H](C(=O)O)c1cccc(C(=O)c2ccccc2)c1 [KTP, (S)-ketoprofen, reference compound]
COX-2 [2]
  IC50: 400 nM
COX-1 [3]; read-out: IC50 COX-1 human
  IC50: 20 nM
COX-1 [3]; read-out: IC50 for inhibiting human COX-1
  IC50: 47 nM
COX-1 [4]
  IC50: 1 nM

## COC(=O)[C@@H](C)c1cccc(C(=O)c2ccccc2)c1 [KTP-Me, (S)-ketoprofen methyl ester, reference compound]
COX-1 [5]
  VND of [11C]PS13 (x-axis intercept of Lassen plot), by blocker experiment: 1.8 mL/cm^3
COX-1 [5]; PS13 1 mg/kg, KTP-Me 3 mg/kg i.v., radioligand [11C]PS13
  COX-1 occupancy (slope of Lassen plot): 72 ± 4%
COX-1 [6]
  whole-brain radioactivity of [11C]PS13 after administration of blocker: 1.09 SUV
  peak whole-brain radioactivity of [11C]PS13 after administration of blocker: 4.14 SUV

## COc1cc(NCc2cccs2)nc(-c2ccc(S(C)(=O)=O)cc2)n1 [MC1, 6-methoxy-2-(4-(methylsulfonyl)phenyl)-N-(thiophen-2-ylmethyl)pyrimidin-4-amine, reference compound]
COX-1 [5]; PS13 1 mg/kg
  reduction of [11C]PS13 brain regional VT values by preadministration: no effect
COX-1 [3]; human
  fold lower potency for inhibiting COX-1 than COX-2: > 1000 fold
COX-1 [4]; monkey
  fold lower potency for inhibiting COX-1 than COX-2: > 1000 fold
COX-1 [6]; MC1 0.3 mg/kg i.v.
  time of peak brain radioactivity of [11C]PS13 after administration of blocker: 3.5 min
COX-1 [6]
  peak whole-brain radioactivity of [11C]PS13 after administration of blocker: 4.86 SUV

## COc1ccc(-c2nc(OCC(F)(F)F)nn2-c2ccc(OC)cc2)cc1 [PS13, 1,5-bis(4-methoxyphenyl)-3-(2,2,2-trifluoroethoxy)-1H-1,2,4-triazole]
COX-1 [5]
  VND of [11C]PS13 (x-axis intercept of Lassen plot), by blocker experiment: 2.5 mL/cm^3
COX-1 [5]; PS13 1 mg/kg
  reduction of [11C]PS13 brain regional VT values by preadministration: about 55%
COX-1 [5]; rhesus monkey, iv, read-out: COX-1 occupancy (slope of Lassen plot)
  receptor occupancy at 1 mg/kg: 87 ± 4%
COX-1 [6]
  whole-brain radioactivity of [11C]PS13 after administration of blocker: 1.11 SUV
  peak whole-brain radioactivity of [11C]PS13 after administration of blocker: 3.60 SUV

## COc1ccc(-c2nc(OCF)nn2-c2ccc(OC)cc2)cc1 [[^2H2,^18F]PS2]
COX-2 [2]
  IC50: > 1000 nM
COX-1 [3]; read-out: IC50 COX-1 human
  IC50: 4 ± 2 nM
COX-1 [4]
  IC50: 3.6 ± 1 nM

## [2H]C([2H])([18F])Oc1nc(-c2ccc(OC)cc2)n(-c2ccc(OC)cc2)n1 [[^2H2,^18F]PS2]
[7]
  monkey fP (n = 3): 0.039 ± 0.001
[8]; by about 25 min after i.v. injection
  radioactivity in plasma that was parent radioligand: 50%
[9]
  log D (n = 6): 3.26 ± 0.01
[10]
  radiochemical stability: > 99%
[11]
  decline of whole-brain radioactivity from peak: 74%
  radioactivity concentration in whole brain: 1.05 SUV
[11]; rhesus monkey
  peak radioactivity concentration in whole brain: 4.11 SUV
  time of peak radioactivity concentration in whole brain: 7 min
  radioactivity in skull on brain image (radiodefluorination): uptake of radioactivity in skull
[12]
  human fP (n = 3): 0.021 ± 0.000

## COc1ccc(-c2nc(OC)nn2-c2ccc(OC)cc2)cc1 [[^11C]PS1]
COX-2 [13]
  IC50: > 1000 nM
COX-2 [2]
  IC50: > 1000 nM
COX-1 [3]; read-out: IC50 COX-1 human
  IC50: 5 ± 5.2 nM
COX-1 [4]
  IC50: 4.6 ± 1.3 nM

## COc1ccc(-c2nc(O[11CH3])nn2-c2ccc(OC)cc2)cc1 [[^11C]PS1]
[7]
  monkey fP (n = 3): 0.042 ± 0.001
[9]
  log D (n = 6): 3.29 ± 0.00
[10]
  radiochemical stability: > 99%
[11]
  decline of whole-brain radioactivity from peak: 85%
  radioactivity concentration in whole brain: 0.62 SUV
[11]; rhesus monkey
  peak radioactivity concentration in whole brain: 4.26 SUV
  time of peak radioactivity concentration in whole brain: 1.75 min
[12]
  human fP (n = 3): 0.036 ± 0.001

## COc1ccc(-c2nc(OCC(F)(F)F)nn2-c2ccc(OC)cc2)cc1 [[^11C]PS13, [^11C]1,5-bis(4-methoxyphenyl)-3-(2,2,2-trifluoroethoxy)-1H-1,2,4-triazole]
[7]
  monkey fP (n = 3): 0.011 ± 0.001
[8]; 90 min after i.v. injection of [11C]PS13, radio-HPLC
  radioactivity in plasma represented by each species: 48.9%
[8]; at 90 min, baseline and self-block experiments
  radioactivity in plasma represented by unchanged radioligand: about 50%
[9]
  log D (n = 6): 4.26 ± 0.04
COX-1 [5]; all examined brain regions, Logan graphical analysis
  identifiability (SE) of VT: 0.1–1.8%
COX-1 [5]; pharmacological preblock experiments, monkey
  radioactivity uptake in brain specifically bound to COX-1: about 55%
[10]
  radiochemical stability: > 99%
[11]
  decline of whole-brain radioactivity from peak: 54%
COX-1 [6]; [15]
  decline of whole-brain radioactivity from peak: 43%
  radioactivity in whole brain: 1.65 SUV
  peak radioactivity in whole brain: 2.90 SUV
COX-1 [6]; [16]
  decline of whole-brain radioactivity from peak: 36%
  radioactivity in whole brain: 1.88 SUV
  peak radioactivity in whole brain: 2.92 SUV
COX-1 [6]; [17]
  peak uptake of radioactivity in brain: 3.73 SUV
  time of peak uptake of radioactivity in brain: 3.5 min
[12]
  human fP (n = 3): 0.002 ± 0.000

## [^11C]-Ketoprofen [[^11C]KTP]
[14]
  brain penetrance: poorly brain-penetrant
